For orientation: EC50 means the concentration needed to bring the measured effect to its halfway point. In general, IC50 refers to the concentration at which inhibition is half-maximal.

The source made the active and inactive calls.

In the first data set the test system is Paracentrotus lividus. The experiment in a line: Antiproliferative activity against Paracentrotus lividus embryo assessed as cleavage alteration after 10 to 15 mins fertilization 45 to 60 mins before first mitotic cycle completeion. Type of data set: functional, organism-based.
Conditions: not given
In a few lines: (§1)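 Paracentrotus lividus embryos, gametes obtained by intracoelomic 0.5 M KCl injection. Fertilized eggs ([…] post-fertilization, 45–60 min before first mitosis) were exposed to 2-fold decreasing concentrations, at up to 3000 embryos/mL in filtered sea water at room temperature. Stocks were 5 mM in 95% EtOH or 5–10 mM in DMSO, diluted 10-fold with 95% EtOH. Read-out was scored at 2.5–6 h: threshold concentration for cleavage alteration or full mitotic arrest. Duplicate measurements.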
For `Nc1nc2ccccc2cc1-c1nnc(Nc2ccc3c(c2)OCO3)o1`, the EC50 was determined as 50 nM.
Take `Clc1ccc(Nc2nnc(-c3nscc3NCc3cccnc3)o2)cc1`: the EC50 came out at 500 nM.
Turning to `c1cncc(CNc2csnc2-c2nnc(Nc3ccc4c(c3)OCO4)o2)c1`, the EC50 was determined as 5 nM.
As to `Nc1ccccc1-c1nnc(Nc2ccc3c(c2)OCCO3)o1`, the EC50 came to 1 nM.
For `CS(=O)(=O)c1ccc(Nc2nnc(-c3ccccc3N)o2)cc1`, the EC50 was determined as 4000 nM.
Regarding `Nc1[nH]ncc1-c1nnc(Nc2ccc3c(c2)OCO3)o1`, the EC50 is above 20000 nM.
Still for that read-out and setting: the same measure for `Cn1ncc(NCc2cccnc2)c1-c1nnc(Nc2ccc3c(c2)OCCO3)o1`: 200 nM.
With `c1cncc(CNc2cn[nH]c2-c2nnc(Nc3ccc4c(c3)OCO4)o2)c1`, the EC50 was 1000 nM.
With `c1ccc(-c2nnc(Nc3ccc4c(c3)OCO4)o2)c(NCc2ccncc2)c1`, the EC50 is 0.5 nM.
`COc1cc(-c2nnc(Nc3ccc4c(c3)OCO4)o2)cc(OC)c1OC`: the EC50 came out at 400 nM.
With `Nc1ccccc1-c1nnc(Nc2ccc3c(c2)OCO3)o1`, the EC50 came to 1 nM.
On to `c1cncc(CNc2ccccc2-c2nnc(Nc3ccc4c(c3)OCCO4)o2)c1`, for which the EC50 is 1 nM.
Turning to `c1cncc(CNc2cn[nH]c2-c2nnc(Nc3ccc4c(c3)OCCO4)o2)c1`, the 50% effective concentration (EC50) was found to be 1000 nM.
Take `c1cc(CNc2csnc2-c2nnc(Nc3ccc4c(c3)OCCO4)o2)ccn1`: the EC50 was determined as 2 nM.

For the next data set, the system named is Paracentrotus lividus. The experiment in a line: Antimitotic activity against Paracentrotus lividus embryo assessed as cleavage arrest after 10 to 15 mins fertilization 45 to 60 mins before first mitotic cycle completeion. The class given is functional, organism-based.
Conditions: not given
An outline of the steps: as §1
As for `Nc1nc2ccccc2cc1-c1nnc(Nc2ccc3c(c2)OCO3)o1`, the EC50 worked out at 2000 nM.
For `Clc1ccc(Nc2nnc(-c3nscc3NCc3cccnc3)o2)cc1`, the EC50 came to 2000 nM.
As to `c1cncc(CNc2csnc2-c2nnc(Nc3ccc4c(c3)OCO4)o2)c1`, the EC50 came to 50 nM.
For `Nc1ccccc1-c1nnc(Nc2ccc3c(c2)OCCO3)o1`, the EC50 amounted to 20 nM.
On to `CS(=O)(=O)c1ccc(Nc2nnc(-c3ccccc3N)o2)cc1`, for which the concentration for a half-maximal effect (EC50) was above 4000 nM.
Same read-out and setting: the same measure for `Nc1[nH]ncc1-c1nnc(Nc2ccc3c(c2)OCO3)o1`: above 20000 nM; for `Cn1ncc(NCc2cccnc2)c1-c1nnc(Nc2ccc3c(c2)OCCO3)o1`: 1000 nM; for `c1cncc(CNc2cn[nH]c2-c2nnc(Nc3ccc4c(c3)OCO4)o2)c1`: above 10000 nM.
The same measure, in the same setting: the same measure for `c1ccc(-c2nnc(Nc3ccc4c(c3)OCO4)o2)c(NCc2ccncc2)c1`: 2 nM.
With `COc1cc(-c2nnc(Nc3ccc4c(c3)OCO4)o2)cc(OC)c1OC`, the concentration giving a half-maximal response (EC50) turned out to be 1000 nM.
As to `Nc1ccccc1-c1nnc(Nc2ccc3c(c2)OCO3)o1`, the EC50 was 10 nM.
Consider `c1cncc(CNc2ccccc2-c2nnc(Nc3ccc4c(c3)OCCO4)o2)c1`, for which the half-maximal effective concentration (EC50) was 5 nM.
As for `c1cncc(CNc2cn[nH]c2-c2nnc(Nc3ccc4c(c3)OCCO4)o2)c1`, the EC50 was above 10000 nM.
On to `c1cc(CNc2csnc2-c2nnc(Nc3ccc4c(c3)OCCO4)o2)ccn1`, for which the half-maximal effective concentration (EC50) worked out at 5 nM.

For a further data set, the system named is Paracentrotus lividus. The experiment in a line: Cytotoxicity against Paracentrotus lividus embryo assessed as embryo spinning after 9 to 12 hrs fertilization and 0.5 to 20 hrs treatment. The class given is functional, organism-based.
Conditions: not given
An outline of the steps:
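Paracentrotus lividus free-swimming blastulae treated just after hatching (9–12 h post-fertilization). Behavior was monitored by light microscopy and embryo spinning scored as threshold concentration. Embryos were held in filtered sea water at room temperature with paddle agitation. Compound stocks were in 95% EtOH or DMSO diluted in EtOH; maximal tolerated final DMSO 0.05%, EtOH 1%.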
Regarding `Nc1nc2ccccc2cc1-c1nnc(Nc2ccc3c(c2)OCO3)o1`, the EC50 is above 2000 nM.
Consider `Clc1ccc(Nc2nnc(-c3nscc3NCc3cccnc3)o2)cc1`, for which the EC50 is above 2500 nM.
`c1cncc(CNc2csnc2-c2nnc(Nc3ccc4c(c3)OCO4)o2)c1`: the 50% effective concentration (EC50) was 50 nM.
Turning to `Nc1ccccc1-c1nnc(Nc2ccc3c(c2)OCCO3)o1`, the EC50 was 100 nM.
For `CS(=O)(=O)c1ccc(Nc2nnc(-c3ccccc3N)o2)cc1`, the EC50 was above 5000 nM.
As to `Nc1[nH]ncc1-c1nnc(Nc2ccc3c(c2)OCO3)o1`, the EC50 was above 20000 nM.
In the case of `Cn1ncc(NCc2cccnc2)c1-c1nnc(Nc2ccc3c(c2)OCCO3)o1`, the EC50 is above 2500 nM.
Turning to `c1cncc(CNc2cn[nH]c2-c2nnc(Nc3ccc4c(c3)OCO4)o2)c1`, the EC50 is above 10000 nM.
As for `c1ccc(-c2nnc(Nc3ccc4c(c3)OCO4)o2)c(NCc2ccncc2)c1`, the half-maximal effective concentration (EC50) amounted to 5 nM.
As to `COc1cc(-c2nnc(Nc3ccc4c(c3)OCO4)o2)cc(OC)c1OC`, the EC50 is above 5000 nM.
On the same count and under the same terms, the same measure for `Nc1ccccc1-c1nnc(Nc2ccc3c(c2)OCO3)o1`: 1000 nM; for `c1cncc(CNc2ccccc2-c2nnc(Nc3ccc4c(c3)OCCO4)o2)c1`: 5 nM; for `c1cncc(CNc2cn[nH]c2-c2nnc(Nc3ccc4c(c3)OCCO4)o2)c1`: above 10000 nM.
As to `c1cc(CNc2csnc2-c2nnc(Nc3ccc4c(c3)OCCO4)o2)ccn1`, the EC50 came to 100 nM.

Another data set relates to Paracentrotus lividus. The experiment in a line: Toxicity in Paracentrotus lividus embryo assessed as mortality at => 1 uM after 9 to 12 hrs fertilization. The class given is organism-based. Conditions: in vivo.
`COc1cc(-c2nnc(Nc3ccc4c(c3)OCO4)o2)cc(OC)c1OC`: the Activity entry is “Toxic”.

The next data set relates to A549. The experiment in a line: Cytotoxicity against human A549 cells after 24 hrs by MTT assay. The class given is functional, cell-based. The settings on record: A549, 24 h. In a few lines:
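A549 cells in DMEM/10% FBS at 3 × 10³ cells/well, treated 24 h (8 wells per concentration), with 0.4% DMSO as control. MTT (final 0.5 mg/mL) was added for the last 2 h and formazan dissolved in DMSO containing 10% SDS/0.6% acetic acid. OD read at 590 nm (690 nm reference). Three repeats; IC50 from sigmoidal fit.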
Background: Formazan colour is commonly taken as a measure of viable cells.
With `Nc1ccccc1-c1nnc(Nc2ccc3c(c2)OCCO3)o1`, the IC50 worked out at 1570 nM.
`Nc1ccccc1-c1nnc(Nc2ccc3c(c2)OCO3)o1` gave an IC50 of 3000 nM.
Still for that read-out and setting: the same measure for `c1cc(CNc2csnc2-c2nnc(Nc3ccc4c(c3)OCCO4)o2)ccn1`: 53.5 nM.

For another data set, the system named is A549. The experiment in a line: Cell cycle arrest in human A549 cells assessed as accumulation at G2/M phase after 24 hrs using propidium iodide staining by flow cytometry. The class given is functional, cell-based. The settings on record: Homo sapiens, A549, 24 h; read-out: EC50. In a few lines:
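A549 cells seeded at 5 × 10⁵ per 50 mm dish and treated 24 h, with 0.4% DMSO as negative control. Cells were trypsinized, fixed in 70% ethanol at −20 °C, then treated with RNase 1 mg/mL for 30 min at 37 °C and propidium iodide for 30 min at 37 °C. DNA content of 10000 cells measured by flow cytometry; EC50 for G2/M accumulation.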
Background: Flow cytometry measures light scatter and fluorescence of single cells or particles in a stream.
For `Nc1ccccc1-c1nnc(Nc2ccc3c(c2)OCCO3)o1`, the EC50 stood at 2820 nM.
The same measure, in the same setting: the same measure for `Nc1ccccc1-c1nnc(Nc2ccc3c(c2)OCO3)o1`: 8550 nM; for `c1cc(CNc2csnc2-c2nnc(Nc3ccc4c(c3)OCCO4)o2)ccn1`: 63 nM.

Staying with this data set, now noted: a549.
Consider `c1cc(CNc2csnc2-c2nnc(Nc3ccc4c(c3)OCCO4)o2)ccn1`, for which the EC50 result is given as “Dose-dependent effect”.

Another data set deals with A549. The experiment in a line: Induction of microtubule disruption in human A549 cells at 5 uM after 8 hrs by indirect immunofluorescence microscopic analysis. Type of data set: functional, cell-based.
Conditions: not given
An outline of the steps:
(§2)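 A549 cells on glass coverslips (2 × 10⁴ per coverslip) exposed 8 h at 37 °C, 5% CO₂, with 0.6% DMSO as negative control. Fixed cells were stained with mouse anti-α-tubulin (1:400) and Alexa Fluor 488 goat anti-mouse IgG (1:200). Microtubule network examined by fluorescence microscopy.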
Consider `Nc1ccccc1-c1nnc(Nc2ccc3c(c2)OCCO3)o1`, for which the outcome was inactive.
`Nc1ccccc1-c1nnc(Nc2ccc3c(c2)OCO3)o1`: the result was inactive.
Still for that read-out and setting: the same measure for `c1cc(CNc2csnc2-c2nnc(Nc3ccc4c(c3)OCCO4)o2)ccn1`: “Active”.

The subject of the next data set is A549. The experiment in a line: Induction of microtubule disruption in human A549 cells at 25 uM after 8 hrs by indirect immunofluorescence microscopic analysis.
Conditions: not given
The class given is functional, cell-based. An outline of the steps: as §2
With `Nc1ccccc1-c1nnc(Nc2ccc3c(c2)OCCO3)o1`, the result was Active.
For the compound `Nc1ccccc1-c1nnc(Nc2ccc3c(c2)OCO3)o1`, the result was Active.

A further data set is filed under the species Bos taurus. The experiment in a line: Inhibition of purified bovine brain tubulin polymerization at 10 uM after 1 hr by VEC-DIC microscopic analysis.
Conditions: not given
An outline of the steps: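 Bovine brain tubulin (1.2 mg/mL) in BRB80 (80 mM PIPES pH 6.8, 1 mM MgCl₂, 1 mM EGTA) was polymerized with 10% DMSO and 0.5 mM GTP. It was then incubated 1 h at 37 °C with compound, using 0.6% DMSO as negative control. Microtubule assembly was scored by VEC-DIC video microscopy.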
In the case of `Nc1ccccc1-c1nnc(Nc2ccc3c(c2)OCCO3)o1`, the outcome was Active.
Take `Nc1ccccc1-c1nnc(Nc2ccc3c(c2)OCO3)o1`: the result was Active.
The same measure, in the same setting: next, `c1cc(CNc2csnc2-c2nnc(Nc3ccc4c(c3)OCCO4)o2)ccn1`: “Active”.

System in a further data set: not listed separately
The experiment in a line: Inhibition of tubulin polymerization at 10 uM.
Conditions: not given
Turning to `Nc1ccccc1-c1nnc(Nc2ccc3c(c2)OCCO3)o1`, the outcome was Active.
For the compound `Nc1ccccc1-c1nnc(Nc2ccc3c(c2)OCO3)o1`, the result was Active.
On the same count and under the same terms, the same measure for `c1cc(CNc2csnc2-c2nnc(Nc3ccc4c(c3)OCCO4)o2)ccn1`: “Active”.

The values above are taken from ChEMBL document CHEMBL1157842, “Novel derivatives of 1,3,4-oxadiazoles are potent mitostatic agents featuring strong microtubule depolymerizing activity in the sea urchin embryo and cell culture assays” (Eur J Med Chem, 2010).
